Laboratory results as given in ChEMBL document CHEMBL1128451, “Synthesis and anti-DNA viral activities in vitro of certain 2,4-disubstituted-7-(2-deoxy-2-fluoro-beta-D-arabinofuranosyl)pyrrolo[2,3-d d pyrimidine nucleosides” (J Med Chem, 1995).
≈ marks a conversion by molar mass, not a printed value. One block for each compound: values may come before it.

How the values were obtained:
[1] = Anti viral activity against 2.2.15 cells (concentration required to reduce the log phase cell growth by 50%).; type: cell-based; settings: human, 2.2.15 cells (HepG2-derived); read-out: TC50 (the source's name)
Method in brief: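 Growing 2.2.15/HepG2 cells at 1.7×10^4/well, subconfluent on collagen-coated plates, given compound dilutions in quadruplicate. Drug medium refreshed every second day. Proliferation read on days 0, 4, 8 and 12; TC50 is the concentration giving 50% inhibition of proliferation after 12 days' exposure. Mean of three or more experiments.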

HFF [2] = assay: Plaque reduction and cytotoxicity performed in HFF cell line Hs 68; type: functional, cell-based; settings: Homo sapiens
[3] = Visual cytotoxicity of […], median toxic concentration is evaluated by plaque reduction assay performed in HFF Cell line Hs 68; type: cell-based; settings: human
MRC5 [4] = assay: Anti HCMV (human cytomegalovirus) activity in MRC-5 cells infected with […] strain of HCMV (plaque reduction assay).; type: functional, cell-based
MRC5 [5] = assay: Plaque reduction performed using the DHPG- resistant D16 strain of HCMV in MRC-5 cell line; type: functional, cell-based; settings: Homo sapiens
Method in brief: (§1)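 Plaque reduction in MRC-5 cells, grown in MEM(E) with 10% FBS and passaged 1:2, infected with the DHPG-resistant D16 HCMV strain, a viral polymerase mutant. IC50 is the concentration reducing plaques by 50%, derived from a regression line of inhibition versus log concentration. Ganciclovir served as the positive control.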

[6] = Anti viral activity against MRC-5 cells (concentration required to reduce the log phase cell growth by 50%).; type: cell-based, MRC5; settings: human, read-out: TC50 (the source's name)
Method in brief: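 Growing MRC-5 cells; growth inhibition measured with the CellTiter 96 aqueous proliferation assay. TC50 is the concentration reducing log-phase cell growth by 50%.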

[7] = Visual cytotoxicity of stationary MRC-5 cells, median toxic concentration is evaluated by anti HCMV plaque reduction assay performed in MRC-5 cells using the AD169 strain of HCMV; type: cell-based, MRC5; settings: human, read-out: TC50 (the source's name)
Method in brief: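 Stationary uninfected MRC-5 cells scored visually for cytotoxicity from 0 (none at 20-fold magnification) to 4 (cell sheet nearly destroyed); median toxic concentration reported.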

[8] = Visual cytotoxicity of stationary MRC-5 cells, median toxic concentration is evaluated by plaque reduction assay performed in DHPG- resistant D16 strain of HCMV; type: cell-based, MRC5; settings: human, read-out: TC50 (the source's name)
Method in brief: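 Uninfected stationary MRC-5 cells were scored by eye for cytotoxicity, from 0 (none visible at 20-fold magnification) to 4 (cell sheet nearly destroyed). The value is the median toxic concentration.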

[9] = Anti viral activity against Vero cells (concentration required to reduce the log phase cell growth by 50%).; type: cell-based; settings: chlorocebus sabaeus, read-out: TC50 (the source's name)
Method in brief: (§2)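 Log-phase Vero cells, 5000 cells per assay, exposed to compound for 4 days in quadruplicate. Growth measured by tetrazolium-based (CellTiter 96 aqueous) proliferation read-out; averaged data used to calculate TC50, the concentration reducing cell growth by 50%.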

Vero [10] = assay: Ability to inhibit the Cytopathic effect of HSV-1 in vero cells.; type: functional, cell-based; settings: Chlorocebus sabaeus
Vero [11] = assay: Ability to inhibit the Cytopathic effect of HSV-2 in vero cells.; type: functional, cell-based; settings: Chlorocebus sabaeus
HepG2 = assay: Ability to inhibit the episomal HBV-DNA in 2.2.15 cells.; type: functional, cell-based; settings: Homo sapiens
[12] = Visual cytotoxicity of stationary HFF Cell line Hs68, median toxic concentration is evaluated by anti HCMV plaque reduction assay performed in HFF Cell line Hs 68; type: cell-based; settings: human, read-out: TC50 (the source's name)
Method in brief: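 Stationary uninfected HFF Hs68 cells scored visually for cytotoxicity from 0 (none at 20-fold magnification) to 4 (cell sheet nearly destroyed); median toxic concentration reported.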

[13] = Visual cytotoxicity of […], median toxic concentration is evaluated by anti HCMV plaque reduction assay performed in HFF Cell line Hs 68; type: cell-based; settings: human, read-out: TC50 (the source's name)
HFF [14] = assay: Anti HCMV(human cytomegalovirus) activity in HFF cell line Hs 68 infected with […] strain of HCMV(plaque reduction assay).; type: functional, cell-based
Method in brief: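 HCMV AD169 plaque reduction in diploid human foreskin fibroblast line Hs68, grown in MEM(E) with 10% FBS and passaged 1:2. IC50 is the concentration cutting plaque number by 50%, calculated by linear regression of inhibition against log drug concentration. Values are averages of three or more experiments. Ganciclovir was the positive control.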

HFF [15] = assay: Anti HCMV(human cytomegalovirus) activity in MRC-5 cells infected with DHPG-resistant D16 strain of HCMV(plaque reduction assay).; type: functional, cell-based; method in brief: as §1
[16] = Anti viral activity against vero cells (concentration required to reduce the log phase cell growth by 50%).; type: cell-based; settings: chlorocebus sabaeus, read-out: TC50 (the source's name); method in brief: as §2

SMILES: Nc1nc(N)c2ccn([C@@H]3O[C@H](CO)[C@@H](O)[C@@H]3F)c2n1
GI50 [1]: 630 µg/mL (≈ 2220 µM)
IC50 (HFF [2]): 3.4 µg/mL (≈ 12 µM)
CC50 [3]: > 1000 µg/mL
IC50 (MRC5 [4]): 3.7 µg/mL (≈ 13.1 µM)
IC50 (MRC5 [5]): 11 µg/mL (≈ 38.8 µM)
GI50 [6]: 11.4 µg/mL (≈ 40.2 µM)
CC50 [7]: > 100 µg/mL
CC50 [8]: > 100 µg/mL
CC50 [9]: 53 µg/mL (≈ 187 µM)
IC50 (Vero [10]): 4.1 µg/mL (≈ 14.5 µM)
IC50 (Vero [11]): 6.3 µg/mL (≈ 22.2 µM)
IC50 (HepG2): 0.7 µg/mL (≈ 2.47 µM)

SMILES: Nc1nc([SeH])c2ccn([C@@H]3O[C@H](CO)[C@@H](O)[C@@H]3F)c2n1
IC50 (MRC5 [4]): 10 µg/mL (≈ 28.8 µM)
CC50 [7]: 178 µg/mL (≈ 513 µM)

SMILES: COc1nc(N)nc2c1ccn2[C@@H]1O[C@H](CO)[C@@H](O)[C@@H]1F
IC50 (MRC5 [4]): > 100 µg/mL
CC50 [7]: > 100 µg/mL

SMILES: NC1=NC(=S)C2C=CN([C@@H]3O[C@H](CO)[C@@H](O)[C@@H]3F)C2=N1 (stereo partly specified)
IC50 (MRC5 [4]): > 50 µg/mL
CC50 [7]: > 50 µg/mL

SMILES: Nc1nc2c(ncn2COC(CO)CO)c(=O)[nH]1 [GANCICLOVIR]
CC50 [12]: > 1000 µg/mL
CC50 [13]: > 1000 µg/mL
IC50 (HFF [14]): 4.4 µg/mL (≈ 17.2 µM)
IC50 (HFF [15]): 52 µg/mL (≈ 204 µM)
IC50 (MRC5 [4]): 3.2 µg/mL (≈ 12.5 µM)
GI50 [6]: > 500 µg/mL
CC50 [7]: > 1000 µg/mL
CC50 [16]: 270 µg/mL (≈ 1060 µM)

IC50 (HepG2): 60 µg/mL (≈ 211 µM)
SMILES: Nc1nc2c(ccn2[C@@H]2O[C@H](CO)[C@@H](O)[C@@H]2F)c(=O)[nH]1
GI50 [1]: > 100 µg/mL
IC50 (MRC5 [4]): 51 µg/mL (≈ 179 µM)
CC50 [7]: > 100 µg/mL

SMILES: NSc1nc(N)nc2c1ccn2[C@@H]1O[C@H](CO)[C@@H](O)[C@@H]1F
IC50 (MRC5 [4]): > 100 µg/mL
CC50 [7]: > 100 µg/mL

SMILES: Nc1ncc2c(n1)N([C@@H]1O[C@H](CO)[C@@H](O)[C@@H]1F)CC2
IC50 (MRC5 [4]): > 100 µg/mL
CC50 [7]: 32 µg/mL (≈ 118 µM)

IC50 (HepG2): 2.1 µg/mL (≈ 9.94 µM)
SMILES: Nc1ccn([C@H]2CC[C@@H](CO)O2)c(=O)n1 [ZALCITABINE]
GI50 [1]: 64 µg/mL (≈ 303 µM)

SMILES: Nc1nc(Cl)c2ccn([C@@H]3O[C@H](CO)[C@@H](O)[C@@H]3F)c2n1
IC50 (MRC5 [4]): > 100 µg/mL
CC50 [7]: 32 µg/mL (≈ 106 µM)

IC50 (HepG2): > 30 µg/mL
SMILES: Nc1nc(N)c2ccn(C3OC(CO)CC3F)c2n1 (stereo unspecified)
GI50 [1]: 149 µg/mL (≈ 558 µM)
IC50 (MRC5 [4]): > 100 µg/mL
CC50 [7]: > 100 µg/mL
IC50 (Vero [10]): > 100 µg/mL
IC50 (Vero [11]): > 100 µg/mL

SMILES: Nc1ncc2ccn([C@@H]3O[C@H](CO)[C@@H](O)C3F)c2n1 (stereo partly specified)
IC50 (MRC5 [4]): 16 µg/mL (≈ 59.6 µM)
CC50 [7]: > 100 µg/mL
